Data set [1] in a line: Clearance in Wistar rat at 3.1 uM/kg, po and […] uM/kg, iv. It counts as ADME, organism-based. The following applies: in vivo.
Data set [2] can be described thus: Lipophilicity, log D of the compound at pH 7.4. The following applies: buffer.
Data set [3] is described as follows: Apparent intrinsic permeability in human Caco2 cells at pH 6.5. Type of data set: ADME, cell-based. The following applies: Caco-2, pH 6.5.
The nature of data set [4]: Cmax in nude mouse at 124 umol/kg. Type of data set: ADME, organism-based. Details: dose 124 umol/kg. The following applies: in vivo.
A short description of data set [5]: Clearance in CD1 mouse at 2.5 uM/kg, po and iv. Type of data set: ADME, organism-based. The following applies: in vivo. Put shortly: (§1)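 CD1 mice dosed po and iv at 2.5 µMol/kg.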
Data set [6] can be described thus: Half life in human hepatocytes. It counts as ADME, cell-based, Hepatocyte.
The target in data set [7] is T1, 6-phosphofructo-2-kinase/fructose-2,6-bisphosphatase 3 (Homo sapiens, UniProt Q16875). Put plainly: Inhibition of recombinant human PFKFB3 using fructose 6 phosphate as substrate assessed as ADP generation after 1 hr by ADP Glo assay.
The nature of data set [8]: AUC in nude mouse at 124 umol/kg. Type of data set: ADME, organism-based. The conditions noted are these: plasma.
Data set [9] in a line: Half life in mouse hepatocytes. Type of data set: ADME, cell-based, Hepatocyte.
A short description of data set [10]: Efflux ratio of apparent intrinsic permeability in human Caco2 cells. It counts as ADME, cell-based. The following applies: Caco-2.
The target of data set [11] is T1, 6-phosphofructo-2-kinase/fructose-2,6-bisphosphatase 3. The experiment in a line: Inhibition of PFKFB3 in human A549 cells assessed as reduction of fructose-1,6-bisphosphate formation after 4 hrs by MS/MS analysis. Type of data set: cell-based. Put shortly: (§2)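 A549 cells; fructose-1,6-bisphosphate or lactate production measured.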
Data set [12] in a line: Fraction unbound in mouse plasma. It counts as ADME, cell-free.
Data set [13] in a line: Fraction unbound in human plasma. Type of data set: ADME, cell-free.
Data set [14] is described as follows: Half life in CD1 mouse at 2.5 uM/kg, iv. It counts as ADME, organism-based. The conditions noted are these: in vivo. The method, boiled down:
as §1

The target of data set [15] is 6-phosphofructo-2-kinase/fructose-2,6-bisphosphatase 1 (Homo sapiens, UniProt P16118). Put plainly: Inhibition of recombinant human PFKFB1 using fructose 6 phosphate as substrate assessed as ADP generation after 1 hr by ADP Glo assay.
The next data set has as its system A549. The experiment in a line: Cytotoxicity against human A549 cells assessed as cell viability after 4 hrs. The following applies: a549, 4 h. Type of data set: cell-based.
A short description of data set [16]: Volume of distribution at steady state in CD1 mouse at 2.5 uM/kg, po and iv. Type of data set: ADME, organism-based. The following applies: in vivo, read-out: Vdss. The method, boiled down: as §1
A short description of data set [17]: Fraction unbound in rat plasma. It counts as ADME, cell-free.
For data set [18], the target named is 6-phosphofructo-2-kinase/fructose-2,6-bisphosphatase 2 (Homo sapiens, UniProt O60825). The experiment in a line: Inhibition of recombinant human PFKFB2 using fructose 6 phosphate as substrate assessed as ADP generation after 1 hr by ADP Glo assay.
Data set [19] can be described thus: Aqueous solubility of the compound at pH 7.4. Type of data set: physicochemical. The conditions noted are these: buffer.
Data set [20] deals with T1, 6-phosphofructo-2-kinase/fructose-2,6-bisphosphatase 3. The experiment in a line: Inhibition of PFKFB3 in human A549 cells assessed as decrease in lactate secretion after 4 hrs. Type of data set: cell-based. Put shortly: as §2
For a further data set, the species on record is Homo sapiens. The experiment in a line: Selectivity ratio of IC50 for recombinant human PFKFB2 to IC50 for recombinant human PFKFB3. The method, boiled down: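 Ratio of the PFKFB2 enzyme IC50 to the PFKFB3 enzyme IC50. Each IC50 is the mean of at least two independent measurements, reported in micromolar, with SEM ±0.2 log units.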
A short description of data set [21]: Volume of distribution at steady state in Wistar rat at 3.1 uM/kg, po and 2.5 uM/kg, iv. It counts as ADME, organism-based. The following applies: in vivo, read-out: Vdss. Put shortly: (§3)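 Male Wistar Han rats, 10-12 weeks old (n=2), given 3.1 µMol/kg po and 2.5 µMol/kg iv in 5% DMSO / 95% Captisol (30% in water).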
Data set [22] can be described thus: Half life in Wistar rat at 2.5 uM/kg, iv. The conditions noted are these: in vivo. Type of data set: ADME, organism-based. The method, boiled down: as §3
Data set [23] in a line: Half life in rat hepatocytes. Type of data set: ADME, cell-based, Hepatocyte.
Data set [24] in a line: Oral bioavailability in CD1 mouse at 2.5 uM/kg. The conditions noted are these: in vivo. Type of data set: ADME, organism-based. Put shortly: as §1

Converted amounts (≈) assume the structure as drawn.

Results on nine molecules are retold here after ChEMBL document CHEMBL3421585, “Structure-Based Design of Potent and Selective Inhibitors of the Metabolic Kinase PFKFB3” (J Med Chem, 2015).

Chain of 6-phosphofructo-2-kinase/fructose-2,6-bisphosphatase 2 (O60825 whole entry): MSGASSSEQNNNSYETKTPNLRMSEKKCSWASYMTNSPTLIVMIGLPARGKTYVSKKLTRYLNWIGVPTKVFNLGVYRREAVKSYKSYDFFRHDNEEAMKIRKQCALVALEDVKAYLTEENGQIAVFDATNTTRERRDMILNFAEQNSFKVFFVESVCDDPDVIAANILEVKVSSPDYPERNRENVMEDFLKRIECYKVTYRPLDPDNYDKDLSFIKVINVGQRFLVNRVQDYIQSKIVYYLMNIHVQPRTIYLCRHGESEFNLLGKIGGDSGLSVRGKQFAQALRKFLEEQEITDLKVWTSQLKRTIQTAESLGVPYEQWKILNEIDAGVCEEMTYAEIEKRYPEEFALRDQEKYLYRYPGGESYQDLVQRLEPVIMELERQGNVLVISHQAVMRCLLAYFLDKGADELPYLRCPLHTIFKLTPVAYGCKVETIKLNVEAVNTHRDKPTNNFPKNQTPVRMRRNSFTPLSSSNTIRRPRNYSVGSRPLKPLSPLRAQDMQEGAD
Chain of 6-phosphofructo-2-kinase/fructose-2,6-bisphosphatase 1 (P16118 whole entry): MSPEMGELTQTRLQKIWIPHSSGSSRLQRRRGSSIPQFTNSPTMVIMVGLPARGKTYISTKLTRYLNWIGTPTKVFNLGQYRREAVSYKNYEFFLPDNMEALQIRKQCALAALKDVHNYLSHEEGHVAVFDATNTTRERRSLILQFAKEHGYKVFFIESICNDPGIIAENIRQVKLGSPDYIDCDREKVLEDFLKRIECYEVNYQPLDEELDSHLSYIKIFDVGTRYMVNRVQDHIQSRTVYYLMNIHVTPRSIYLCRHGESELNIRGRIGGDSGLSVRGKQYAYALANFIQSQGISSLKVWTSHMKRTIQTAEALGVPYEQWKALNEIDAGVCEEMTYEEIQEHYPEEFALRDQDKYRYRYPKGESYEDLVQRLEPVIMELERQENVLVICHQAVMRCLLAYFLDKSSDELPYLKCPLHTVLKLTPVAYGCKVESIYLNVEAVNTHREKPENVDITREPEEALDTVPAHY
T1 sequence (Q16875 whole entry): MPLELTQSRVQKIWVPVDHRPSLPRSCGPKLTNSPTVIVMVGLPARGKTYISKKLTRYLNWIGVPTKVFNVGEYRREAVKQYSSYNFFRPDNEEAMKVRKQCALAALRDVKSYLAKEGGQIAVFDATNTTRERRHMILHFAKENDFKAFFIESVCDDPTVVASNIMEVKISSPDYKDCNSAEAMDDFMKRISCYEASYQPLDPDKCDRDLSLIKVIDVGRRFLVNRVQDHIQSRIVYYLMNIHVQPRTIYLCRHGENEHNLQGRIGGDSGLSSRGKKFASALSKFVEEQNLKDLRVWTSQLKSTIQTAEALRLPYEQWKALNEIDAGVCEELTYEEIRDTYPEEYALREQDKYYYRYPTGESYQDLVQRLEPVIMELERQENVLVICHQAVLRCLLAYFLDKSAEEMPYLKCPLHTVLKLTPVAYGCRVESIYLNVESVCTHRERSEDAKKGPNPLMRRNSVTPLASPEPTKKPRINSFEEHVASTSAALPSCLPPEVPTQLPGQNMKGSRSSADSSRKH

The molecule `CC(C)Cn1cc(C#N)c2cc(Oc3ccc(NC(=O)[C@@H]4CCCN4)cc3)ccc21` displayed a clearance in data set [1] of 2 mL/min/kg. For the same molecule, the logD in data set [2] came out at 3.5. Also, the Papp in [3] is 13.4 ×10⁻⁶ cm/s. In [4], this molecule displayed a Cmax of 35 µM. This molecule came in with a clearance at […] in data set [5] of 38 mL/min/kg. The results for the half-life in data set [6], in data set [9] and in data set [23] were 28 min, 21 min and 21 min, respectively. The IC50 in [7] is 0.023 µM; in data set [11] it was 0.343 µM; in [15] it was 2.06 µM; in data set [18], 0.384 µM; in data set [20], 5.77 µM. Further, the AUC in data set [8] was 259 µM·h. In addition, the efflux ratio in [10] turned out to be 4.6. Also, the fraction unbound in data set [12] is 0.0164; in [13], 0.0033; in data set [17], less than 0.0003. Also, the half-life at […] in [14] is 84 min; in [22], 204 min. Further, in the data set on A549, the Activity entry is “Toxic”. Further, the Vd at […] in [16] was determined as 3.3 L/kg. The molecule also registered a solubility in [19] of 48 µM (≈ 19.3 µg/mL). The Ratio IC50 in the data set listed under Homo sapiens was 17. Also, the Vd in data set [21] stood at 0.4 L/kg. The same molecule yielded a bioavailability at […] in data set [24] of 42%.

Consider `CCn1cc(C#N)c2cc(Oc3ccc(NC(=O)[C@@H]4CCCN4)cc3)ccc21`, for which the logD in [2] came out at 2.9. The half-inhibitory concentration (IC50) in [7] was found to be 0.112 µM; in data set [11], 3.05 µM; in [15], 22.1 µM; in data set [18] it was 1.82 µM; in data set [20] it was 12 µM. The Activity result with A549 is given as “Non-toxic”.

Regarding `CC(C)Cn1nc(C#N)c2cc(Oc3ccc(NC(=O)[C@@H]4CCCN4)cc3)ccc21`, the logD in [2] was determined as 3.6. Further, the IC50 was found to be 0.004 µM in data set [7]; 0.297 µM in data set [11]; 0.294 µM in data set [15]; 0.015 µM in data set [18]; 15.4 µM in [20]. Also, the Activity entry in the data set on A549 was “Toxic”. The Ratio IC50 in the data set listed under Homo sapiens was found to be 4.

The molecule `N#Cc1c(N)n(Cc2ccccc2)c2ccc(Oc3ccc(NC(=O)CN)cc3)cc12` yielded a logD in data set [2] of 2.9. Besides, the IC50 in [7] is 0.104 µM; in data set [11] it was more than 30 µM; in data set [15] it was 2.66 µM; in [18] it was 1.48 µM; in data set [20] it was 12.6 µM. The Activity result in the data set with A549 is listed as “Toxic”.

For `N#Cc1cn(-c2ccccc2)c2ccc(Oc3ccc(NC(=O)[C@@H]4CCCN4)cc3)cc12`, the logD in [2] was more than 4.3. Also, the IC50 in [7] came to 0.027 µM; in data set [15], 1.93 µM; in data set [18], 0.374 µM; in [20], 8.71 µM. The Activity entry in the data set with A549 is given as “Toxic”.

`CC(C)Cn1cc(C#N)c2cc(N(C)c3ccc(NC(=O)[C@@H]4CCCN4)cc3)ccc21` displayed a pH-dependent lipophilicity (logD) in data set [2] of 3.8. The IC50 is 0.075 µM in [7]; more than 30 µM in data set [11]; 5 µM in data set [15]; 0.141 µM in data set [18]; 13.7 µM in data set [20]. Also, the Activity result with A549 is on record as “Toxic”.

On to `CC(C)Cn1c(N)c(C#N)c2cc(Oc3ccc(NC(=O)CN)cc3)ccc21`, for which the pH-dependent lipophilicity (logD) in [2] turned out to be 3.2. The IC50 in data set [7] was 0.177 µM; in data set [11] it was more than 30 µM; in data set [15], 3.18 µM; in [18], 2.52 µM; in data set [20] it was 16.4 µM. Also, the Activity entry with A549 is reported as “Toxic”.

Molecule `Cn1cc(-c2cn(C)c3ccc(Oc4ccc(NC(=O)[C@@H]5CCCN5)cc4)cc23)cn1` yielded a logD in data set [2] of 1.9. For the same molecule, the IC50 worked out at 0.021 µM in data set [7]; 0.979 µM in data set [11]; 2.35 µM in [15]; 0.818 µM in data set [18]; 9.71 µM in data set [20]. The Activity result with A549 is “Non-toxic”.

In data set [2], `CN1Cc2cc(-n3cc(C#N)c4cc(Oc5ccc(NC(=O)[C@@H]6CCCN6)cc5)ccc43)ccc2C1=O` gave a logD of 3. Besides, the half-maximal inhibitory concentration (IC50) was 0.008 µM in [7]; 0.14 µM in data set [11]; 0.701 µM in data set [15]; 0.108 µM in data set [18]; 2.18 µM in [20]. The Activity result in the data set on A549 is “Non-toxic”.
